From publication PMC5817033 (Nuclear medicine and biology, 2017)
Values joined by “and” are separate entries in the source; they are usually repeats but may differ in a detail not shown here. Identical values can stand only once. Like-named read-outs stand apart in the source and are kept apart here.

Experiments:
[1] = normal rats, mean ± SD, cited from earlier work
[2] = cited from earlier work
[3] = Ex-vivo biodistribution of ^18F-1 co-injected with ^131I-OIH in normal rats; set-up: species or system Sprague-Dawley rats; details: mean ± SD
[4] = cited from earlier work; remark: listed apart in the source
[5] = rat plasma, ultrafiltration, mean of duplicate
[6] = rat urine collected for 10 min after i.v. injection
[7] = pH 7, room temperature, over 23 hours after labeling
[8] = rat blood, mean of duplicate
[9] = rats, 1 h post injection; cited from earlier work
[10] = Thermal stability of labeling precursor by HPLC; type: physicochemical; details: 110 °C for 1 hour
Procedure, shortened: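 Tosylate labeling precursor heated at 110 °C for 1 hour. Stability is judged by comparing its HPLC chromatograms before and after heating.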

Compound	Blood activity ([1]; 10 min after injection)	Bowel activity (intestines and stomach) ([1]; 10 min after injection)	Heart activity ([1]; 10 min after injection)	Kidney activity ([1]; 10 min after injection)	Liver activity ([1]; 10 min after injection)	Lung activity ([1]; 10 min after injection)	Spleen activity ([1]; 10 min after injection)	Urine activity ([1]; 10 min after injection)	Blood activity ([1]; 60 min after injection)	Bowel activity (intestines and stomach) ([1]; 60 min after injection)	Heart activity ([1]; 60 min after injection)	Kidney activity ([1]; 60 min after injection)	Liver activity ([1]; 60 min after injection)	Lung activity ([1]; 60 min after injection)	Spleen activity ([1]; 60 min after injection)	Urine activity ([1]; 60 min after injection)	Blood activity ([3]; 10 min after i.v. injection)	Bowel activity (intestines and stomach) ([3]; 10 min after i.v. injection)	Heart activity ([3]; 10 min after i.v. injection)	Kidney activity ([3]; 10 min after i.v. injection)	other results
O=C(O)CNC(=O)c1ccccc1[131I] [OIH, ^131I-orthoidodohippurate]	5.8 ± 1.0 %ID	1.8 ± 0.2 %ID	0.2 ± 0.0 %ID	4.8 ± 0.8 %ID	3.0 ± 0.9 %ID	0.4 ± 0.1 %ID	0.1± 0.0 %ID	54.2 ± 9.2 %ID	0.5 ± 0.4 %ID	1.2 ± 0.5 %ID	0.1 ± 0.0 %ID	0.5 ± 0.2 %ID	0.5 ± 0.1 %ID	0.1 ± 0.1 %ID	0.1 ± 0.1 %ID	80.2 ± 5.3 %ID	4.5 ± 0.4 %ID	1.3 ± 0.6 %ID	0.1 ± 0.0 %ID	5.2 ± 1.6 %ID	Plasma protein binding [2]: 44%; Liver activity ([3]; 10 min after i.v. injection): 2.8 ± 0.6 %ID; Lung activity ([3]; 10 min after i.v. injection): 0.3 ± 0.1 %ID; Spleen activity ([3]; 10 min after i.v. injection): 0.1 ± 0.0 %ID; Urine activity ([3]; 10 min after i.v. injection): 54.4 ± 6.9 %ID; Blood activity ([3]; 60 min after i.v. injection): 0.8 ± 0.1 %ID; Bowel activity (intestines and stomach) ([3]; 60 min after i.v. injection): 1.1 ± 0.2 %ID; Heart activity ([3]; 60 min after i.v. injection): 0.0 ± 0.0 %ID; Kidney activity ([3]; 60 min after i.v. injection): 1.0 ± 0.8 %ID; Liver activity ([3]; 60 min after i.v. injection): 0.6 ± 0.1 %ID; Lung activity ([3]; 60 min after i.v. injection): 0.1 ± 0.1 %ID; Spleen activity ([3]; 60 min after i.v. injection): 0.0 ± 0.0 %ID; Urine activity ([3]; 60 min after i.v. injection): 84.8 ± 3.8 %ID; Red cell uptake [4]: 35%
O=C([O-])CN(CC[18F])CC(=O)[O-].[C-]#[O+].[C-]#[O+].[C-]#[O+].[Re+] [^18F-1, rhenium-tricarbonyl-N-(2-[^18F]fluoroethyl)iminodiacetic acid]																	5.2 ± 0.7 %ID	2.1 ± 1.7 %ID	0.1 ± 0.0 %ID	9.4 ± 2.0 %ID	Plasma protein binding (PPB) [5]: 87%; In vivo stability: HPLC analysis of urine for metabolites [6]: only the intact parent compound; In vitro stability of formulated solution (HPLC) [7]: No measurable decomposition; Erythrocyte uptake (RCB) [8]: 21%; %Urine: urine activity as a percentage of ^131I-OIH (^18F/^131I-OIH ratio) ([3]; 10 min): 92% and 92 ± 14%; Bone uptake ([3]; 10 min after i.v. injection): 0.08 ± 0.01 %ID/g; Liver activity ([3]; 10 min after i.v. injection): 5.6 ± 0.3 %ID; Lung activity ([3]; 10 min after i.v. injection): 0.4 ± 0.1 %ID; Spleen activity ([3]; 10 min after i.v. injection): 0.1 ± 0.0 %ID; Urine activity ([3]; 10 min after i.v. injection): 49.3 ± 3.7 %ID; %Urine: urine activity as a percentage of ^131I-OIH (^18F/^131I-OIH ratio) ([3]; 60 min): 95% and 95 ± 5%; Blood activity ([3]; 60 min after i.v. injection): 0.3 ± 0.1 %ID; Bowel activity (intestines and stomach) ([3]; 60 min after i.v. injection): 3.9 ± 2.0 %ID; Heart activity ([3]; 60 min after i.v. injection): 0.0 ± 0.0 %ID; Kidney activity ([3]; 60 min after i.v. injection): 1.0 ± 0.7 %ID; Liver activity ([3]; 60 min after i.v. injection): 0.4 ± 0.1 %ID; Lung activity ([3]; 60 min after i.v. injection): 0.1 ± 0.1 %ID; Spleen activity ([3]; 60 min after i.v. injection): 0.0 ± 0.0 %ID; Urine activity ([3]; 60 min after i.v. injection): 80.5 ± 4.4 %ID
O=C(O)CNC(=O)c1ccc([18F])cc1 [^18F-PFH, p-^18F-fluorohippuran]																					Activity in blood [9]: ~ 0.3 %ID; Activity in urine [9]: ~ 81 % ID
^99mTc(CO)3(2-fluoroethyl)iminodiacetic acid [^99mTc-1]	5.1 ± 0.9 %ID	2.9 ± 0.5 %ID	0.1 ± 0.0 %ID	6.6 ± 2.1 %ID	5.9 ± 0.8 %ID	0.4 ± 0.2 %ID	0.1 ± 0.0 %ID	54.1 ± 7.2 %ID	0.3 %ID and 0.3 ± 0.1 %ID	2.9 ± 1.4 %ID	0.0 ± 0.0 %ID	0.7 ± 0.2 %ID	0.8 ± 0.1 %ID	0.1 ± 0.1 %ID	0.1 ± 0.2 %ID	79.2 ± 6.4 %ID					%Urine: urine activity as a percentage of ^131I-OIH (^99mTc/^131I-OIH ratio) ([1]; 10 min): 100 ± 4%; %Urine: urine activity as a percentage of ^131I-OIH (^99mTc/^131I-OIH ratio) ([1]; 60 min): 99 ± 2%; Erythrocyte uptake ([4]; rats): 20%
rhenium-tricarbonyl-N-(2-(4-methylbenzenesulphonate)ethyl))iminodiacetic acid [Re-OTs]																					Stability on heating (HPLC) [10]: stable
